According to ChEMBL document CHEMBL2384929, “Synthesis and biological evaluation of fluoro analogues of antimitotic phenstatin” (Bioorg Med Chem, 2013):

Test system: SF-268
Assay: Cytotoxicity against human SF268 cells assessed as growth inhibition after 48 hrs by SRB assay
Assay type: functional
Details: SF-268, 48 h
Summary of the method: (§1)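 Run in the NCI 60 human tumour cell line panel. Cells exposed for 48 h, growth read by sulforhodamine B. Compounds were first screened at a single 10 µM dose, and those meeting preset threshold inhibition criteria went on to the 5-dose screen. GI50 is the molar concentration giving 50% growth inhibition.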
For COc1ccc(C(=O)c2cc(F)c(F)c(OC)c2F)c(OC)c1N, the GI50 was 6.54 µM.
In the case of COc1ccc(C(=O)c2cc(F)c(F)c(OC)c2F)cc1O, the GI50 is reported as 3.85 µM.

Species: Ovis aries
Assay: Inhibition of sheep brain tubulin assembly at 100 uM by DAPI staining-based fluorescence assay
Details: not given
Summary of the method: (§2)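 Tubulin from sheep brain, purified by two assembly–disassembly cycles, at about 2–3 mg/mL in 0.1 M MES, 0.5 mM MgCl2, 1 mM EGTA, 1 mM GTP, pH 6.6. Assembly followed by DAPI fluorescence at 37 °C. Single-point inhibition tested at 100 µM. IC50 is the concentration halving the assembly rate relative to no compound, mean of two experiments, with reference inhibitors run the same day.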
For COc1ccc(C(=O)c2cc(F)c(F)c(OC)c2F)c(OC)c1N, the inhibition was 89%.
Work on COc1ccc(C(=O)c2cc(F)c(F)c(OC)c2F)cc1O yielded an inhibition of 88%.

Test system: HL-60(TB)
Assay: Cytotoxicity against human HL-60(TB) cells assessed as growth inhibition after 48 hrs by SRB assay
Assay type: functional
Details: HL-60, 48 h
Summary of the method: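 NCI 60-human-cancer-cell-line screen; only compounds meeting predetermined threshold inhibition criteria in the single-dose test went on to the 5-dose screen. Cells exposed for 48 h and growth read by sulforhodamine B assay. GI50 is the molar concentration giving 50% growth inhibition of tumour cells.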
In the case of COc1ccc(C(=O)c2cc(F)c(F)c(OC)c2F)c(OC)c1N, the GI50 is reported as 3.69 µM.
Work on COc1ccc(C(=O)c2cc(F)c(F)c(OC)c2F)cc1O yielded a GI50 of 2.02 µM.

Test system: SW-620
Assay: Cytotoxicity against human SW620 cells assessed as growth inhibition after 48 hrs by SRB assay
Assay type: functional
Details: SW-620, 48 h
Summary of the method: as §1
For COc1ccc(C(=O)c2cc(F)c(F)c(OC)c2F)c(OC)c1N, the GI50 was 2.84 µM.
COc1ccc(C(=O)c2cc(F)c(F)c(OC)c2F)cc1O showed a GI50 of 0.703 µM.

Test system: Hs-578T
Assay: Cytotoxicity against human Hs578T cells assessed as growth inhibition after 48 hrs by SRB assay
Assay type: functional
Details: not given
Summary of the method: as §1
In the case of COc1ccc(C(=O)c2cc(F)c(F)c(OC)c2F)c(OC)c1N, the GI50 is reported as 3.78 µM.
COc1ccc(C(=O)c2cc(F)c(F)c(OC)c2F)cc1O gave a GI50 of 1.6 µM.

Test system: NCI/ADR-RES
Assay: Cytotoxicity against human NCI/ADR-RES cells assessed as growth inhibition after 48 hrs by SRB assay
Assay type: functional
Details: not given
Summary of the method: as §1
Work on COc1ccc(C(=O)c2cc(F)c(F)c(OC)c2F)c(OC)c1N yielded a GI50 of 1.67 µM.
Work on COc1ccc(C(=O)c2cc(F)c(F)c(OC)c2F)cc1O yielded a GI50 of 0.789 µM.

Test system: SR
Assay: Cytotoxicity against human SR cells assessed as growth inhibition after 48 hrs by SRB assay
Assay type: functional
Details: not given
Summary of the method: as §1
For COc1ccc(C(=O)c2cc(F)c(F)c(OC)c2F)c(OC)c1N, the GI50 was 0.961 µM.
COc1ccc(C(=O)c2cc(F)c(F)c(OC)c2F)cc1O gave a GI50 of 0.969 µM.

Test system: SN12C
Assay: Cytotoxicity against human SN12C cells assessed as growth inhibition after 48 hrs by SRB assay
Assay type: functional
Details: not given
Summary of the method: as §1
For COc1ccc(C(=O)c2cc(F)c(F)c(OC)c2F)c(OC)c1N, the GI50 was 5.81 µM.
With COc1ccc(C(=O)c2cc(F)c(F)c(OC)c2F)cc1O the GI50 was 5.16 µM.

Test system: DU-145
Assay: Cytotoxicity against human DU145 cells assessed as growth inhibition after 48 hrs by SRB assay
Assay type: functional
Details: DU-145, 48 h
Summary of the method: as §1
In the case of COc1ccc(C(=O)c2cc(F)c(F)c(OC)c2F)c(OC)c1N, the GI50 is reported as 3.91 µM.
In the case of COc1ccc(C(=O)c2cc(F)c(F)c(OC)c2F)cc1O, the GI50 is reported as 2.08 µM.

Test system: NCI-H522
Assay: Cytotoxicity against human NCI-H522 cells assessed as growth inhibition after 48 hrs by SRB assay
Assay type: functional
Details: NCI-H522, 48 h
Summary of the method: as §1
In the case of COc1ccc(C(=O)c2cc(F)c(F)c(OC)c2F)c(OC)c1N, the GI50 is reported as 0.752 µM.
Work on COc1ccc(C(=O)c2cc(F)c(F)c(OC)c2F)cc1O yielded a GI50 of 1.34 µM.

Test system: SK-OV-3
Assay: Cytotoxicity against human SKOV3 cells assessed as growth inhibition after 48 hrs by SRB assay
Assay type: functional
Details: SK-OV-3, 48 h
Summary of the method: as §1
In the case of COc1ccc(C(=O)c2cc(F)c(F)c(OC)c2F)c(OC)c1N, the GI50 is reported as 8.37 µM.
In the case of COc1ccc(C(=O)c2cc(F)c(F)c(OC)c2F)cc1O, the GI50 is reported as 2.44 µM.

Test system: HCT-15
Assay: Cytotoxicity against human HCT15 cells assessed as growth inhibition after 48 hrs by SRB assay
Assay type: functional
Details: HCT-15, 48 h
Summary of the method: as §1
In the case of COc1ccc(C(=O)c2cc(F)c(F)c(OC)c2F)c(OC)c1N, the GI50 is reported as 2.98 µM.
Work on COc1ccc(C(=O)c2cc(F)c(F)c(OC)c2F)cc1O yielded a GI50 of 1.76 µM.

Test system: MDA-MB-435
Assay: Cytotoxicity against human MDA-MB-435 cells assessed as growth inhibition after 48 hrs by SRB assay
Assay type: functional
Details: MDA-MB-435, 48 h
Summary of the method: as §1
With COc1ccc(C(=O)c2cc(F)c(F)c(OC)c2F)c(OC)c1N the GI50 was 0.407 µM.
For COc1ccc(C(=O)c2cc(F)c(F)c(OC)c2F)cc1O, the GI50 was 0.285 µM.

Test system: PC-3
Assay: Cytotoxicity against human PC3 cells assessed as growth inhibition after 48 hrs by SRB assay
Assay type: functional
Details: PC-3, 48 h
Summary of the method: as §1
In the case of COc1ccc(C(=O)c2cc(F)c(F)c(OC)c2F)c(OC)c1N, the GI50 is reported as 10.2 µM.
Work on COc1ccc(C(=O)c2cc(F)c(F)c(OC)c2F)cc1O yielded a GI50 of 3.72 µM.

Test system: Malme-3M
Assay: Cytotoxicity against human MALME-3M cells assessed as growth inhibition after 48 hrs by SRB assay
Assay type: functional
Details: not given
Summary of the method: as §1
In the case of COc1ccc(C(=O)c2cc(F)c(F)c(OC)c2F)c(OC)c1N, the GI50 is reported as 11.5 µM.
In the case of COc1ccc(C(=O)c2cc(F)c(F)c(OC)c2F)cc1O, the GI50 is reported as 9.53 µM.

Test system: MDA-MB-231
Assay: Cytotoxicity against human MDA-MB-231 cells assessed as growth inhibition after 48 hrs by SRB assay
Assay type: functional
Details: MDA-MB-231, 48 h
Summary of the method: as §1
COc1ccc(C(=O)c2cc(F)c(F)c(OC)c2F)c(OC)c1N showed a GI50 of 8.55 µM.
COc1ccc(C(=O)c2cc(F)c(F)c(OC)c2F)cc1O showed a GI50 of 2.09 µM.

Test system: not listed separately
Assay: Inhibition of sheep brain tubulin assembly by DAPI staining-based fluorescence assay
Design: species or system Ovis aries
Details: not given
Summary of the method: as §2
Work on COc1ccc(C(=O)c2cc(F)c(F)c(OC)c2F)c(OC)c1N yielded an IC50 of 29.2 µM.
Molecule COc1ccc(C(=O)c2cc(F)c(F)c(OC)c2F)cc1O has an IC50 of 28.2 µM.

Test system: BT-549
Assay: Cytotoxicity against human BT549 cells assessed as growth inhibition after 48 hrs by SRB assay
Assay type: functional
Details: BT-549, 48 h
Summary of the method: as §1
Molecule COc1ccc(C(=O)c2cc(F)c(F)c(OC)c2F)c(OC)c1N has a GI50 of 34.1 µM.
With COc1ccc(C(=O)c2cc(F)c(F)c(OC)c2F)cc1O the GI50 was 3.13 µM.

Test system: KM12
Assay: Cytotoxicity against human KM12 cells assessed as growth inhibition after 48 hrs by SRB assay
Assay type: functional
Details: KM12, 48 h
Summary of the method: as §1
For COc1ccc(C(=O)c2cc(F)c(F)c(OC)c2F)c(OC)c1N, the GI50 was 0.89 µM.
In the case of COc1ccc(C(=O)c2cc(F)c(F)c(OC)c2F)cc1O, the GI50 is reported as 1.03 µM.

Test system: K562
Assay: Cytotoxicity against human K562 cells assessed as growth inhibition after 48 hrs by SRB assay
Assay type: functional
Details: K562, 48 h
Summary of the method: as §1
For COc1ccc(C(=O)c2cc(F)c(F)c(OC)c2F)c(OC)c1N, the GI50 was 1.83 µM.
For COc1ccc(C(=O)c2cc(F)c(F)c(OC)c2F)cc1O, the GI50 was 0.186 µM.

Test system: ACHN
Assay: Cytotoxicity against human ACHN cells assessed as growth inhibition after 48 hrs by SRB assay
Assay type: functional
Details: not given
Summary of the method: as §1
Molecule COc1ccc(C(=O)c2cc(F)c(F)c(OC)c2F)c(OC)c1N has a GI50 of 7.9 µM.
Molecule COc1ccc(C(=O)c2cc(F)c(F)c(OC)c2F)cc1O has a GI50 of 6.84 µM.

Test system: NCI-H460
Assay: Cytotoxicity against human NCI-H460 cells assessed as growth inhibition after 48 hrs by SRB assay
Assay type: functional
Details: NCI-H460, 48 h
Summary of the method: as §1
In the case of COc1ccc(C(=O)c2cc(F)c(F)c(OC)c2F)c(OC)c1N, the GI50 is reported as 3 µM.
Molecule COc1ccc(C(=O)c2cc(F)c(F)c(OC)c2F)cc1O has a GI50 of 2.23 µM.

Test system: CCRF-CEM
Assay: Cytotoxicity against human CCRF-CEM cells assessed as growth inhibition after 48 hrs by SRB assay
Assay type: functional
Details: not given
Summary of the method: as §1
Molecule COc1ccc(C(=O)c2cc(F)c(F)c(OC)c2F)c(OC)c1N has a GI50 of 3.35 µM.
Work on COc1ccc(C(=O)c2cc(F)c(F)c(OC)c2F)cc1O yielded a GI50 of 3.31 µM.

Test system: NCI-H23
Assay: Cytotoxicity against human NCI-H23 cells assessed as growth inhibition after 48 hrs by SRB assay
Assay type: functional
Details: NCI-H23, 48 h
Summary of the method: as §1
With COc1ccc(C(=O)c2cc(F)c(F)c(OC)c2F)c(OC)c1N the GI50 was 30.7 µM.
Molecule COc1ccc(C(=O)c2cc(F)c(F)c(OC)c2F)cc1O has a GI50 of 3.75 µM.

Test system: SF-539
Assay: Cytotoxicity against human SF539 cells assessed as growth inhibition after 48 hrs by SRB assay
Assay type: functional
Details: SF-539, 48 h
Summary of the method: as §1
COc1ccc(C(=O)c2cc(F)c(F)c(OC)c2F)c(OC)c1N gave a GI50 of 3.59 µM.
Molecule COc1ccc(C(=O)c2cc(F)c(F)c(OC)c2F)cc1O has a GI50 of 2.47 µM.

Test system: SNB-75
Assay: Cytotoxicity against human SNB75 cells assessed as growth inhibition after 48 hrs by SRB assay
Assay type: functional
Details: SNB-75, 48 h
Summary of the method: as §1
Work on COc1ccc(C(=O)c2cc(F)c(F)c(OC)c2F)c(OC)c1N yielded a GI50 of 1.7 µM.
Work on COc1ccc(C(=O)c2cc(F)c(F)c(OC)c2F)cc1O yielded a GI50 of 1.74 µM.

Test system: M14
Assay: Cytotoxicity against human M14 cells assessed as growth inhibition after 48 hrs by SRB assay
Assay type: functional
Details: M14, 48 h
Summary of the method: as §1
With COc1ccc(C(=O)c2cc(F)c(F)c(OC)c2F)cc1O the GI50 was 0.804 µM.

Test system: OVCAR-3
Assay: Cytotoxicity against human OVCAR3 cells assessed as growth inhibition after 48 hrs by SRB assay
Assay type: functional
Details: OVCAR-3, 48 h
Summary of the method: as §1
In the case of COc1ccc(C(=O)c2cc(F)c(F)c(OC)c2F)c(OC)c1N, the GI50 is reported as 2.09 µM.
COc1ccc(C(=O)c2cc(F)c(F)c(OC)c2F)cc1O gave a GI50 of 1.5 µM.

Test system: RXF 393
Assay: Cytotoxicity against human RXF393 cells assessed as growth inhibition after 48 hrs by SRB assay
Assay type: functional
Details: RXF 393, 48 h
Summary of the method: as §1
In the case of COc1ccc(C(=O)c2cc(F)c(F)c(OC)c2F)c(OC)c1N, the GI50 is reported as 4.51 µM.
Molecule COc1ccc(C(=O)c2cc(F)c(F)c(OC)c2F)cc1O has a GI50 of 2.47 µM.

Test system: SNB-19
Assay: Cytotoxicity against human SNB19 cells assessed as growth inhibition after 48 hrs by SRB assay
Assay type: functional
Details: SNB-19, 48 h
Summary of the method: as §1
In the case of COc1ccc(C(=O)c2cc(F)c(F)c(OC)c2F)c(OC)c1N, the GI50 is reported as 5.47 µM.
In the case of COc1ccc(C(=O)c2cc(F)c(F)c(OC)c2F)cc1O, the GI50 is reported as 4.39 µM.
